# Test results taken from ChEMBL document CHEMBL2057097, “Synthesis and biological evaluation of rebeccamycin analogues modified at the imide moiety” (Bioorg Med Chem Lett, 2012).
# Columns and labels:
# A2780 [1] = assay: Cytotoxicity against human A2780 cells after 72 hrs by sulforhodamine B assay; assay type: functional, cell-based; conditions: A2780, 72 h
# Method in brief: (§1)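 Cells seeded (A2780 2000, H460 1500, GLC-4 1500 per well), incubated 24 h at 37 °C, 5% CO₂. Compounds from DMSO diluted in saline, tested over 0.001 to 10 range. 24 h exposure, two PBS washes, then 72 h in drug-free medium. Viability by SRB; IC50 from survival-versus-concentration curve against untreated control.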
# NCI-H460 = assay: Cytotoxicity against human NCI-H460 cells after 72 hrs by sulforhodamine B assay; assay type: functional, cell-based; conditions: NCI-H460, 72 h; method in brief: as §1
# [2] = Cytotoxicity against human GLC4 cells after 72 hrs by sulforhodamine B assay; assay type: functional, cell-based; conditions: GLC4, 72 h; method in brief: as §1
# A2780 [3] = assay: Ratio of IC50 for edotecarin to compound IC50 for human A2780 cells after 72 hrs by sulforhodamine B assay; assay type: functional
# A2780 [4] = assay: Antitumor activity against human A2780 cells xenografted in athymic harlan mouse assessed as tumor volume inhibition at 90 mg/kg, […] Q4D for 4 weeks; assay type: functional; conditions: A2780, 672 h
# Method in brief: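 Female athymic nude mice, 6–8 weeks old, five per group, implanted s.c. in right flank with A2780 cells (10 × 10⁶ cells/flank in 0.2 ml 0.9% NaCl). Treatment began at tumours approximately 50 mm³. Compound dissolved in sterile water, diluted in saline, given i.v. q4dx4 at 10 ml/kg. Calliper length/width; TV = width² × length/2. TVI versus controls at nadir of treated group; deaths recorded.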
# Mus musculus = assay: Toxicity in athymic Harlan mouse xenografted with human A2780 cells assessed as mortality at 90 mg/kg, iv administered Q4D for 4 weeks; assay type: organism-based; design: dose 90 mg/kg, route intravenous; conditions: in vivo, 672 h
# Method in brief: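 Female athymic nude mice (6–8 weeks old, five per group) received 10 × 10⁶ A2780 cells s.c. in the right flank, suspended in 0.9% NaCl. Dosing began at tumours of about 50 mm³. The drug was dissolved in sterile water for injection, diluted in saline just before use, and given i.v. q4dx4 (twice weekly) at 10 ml/kg. Read-out was deaths out of total mice.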
Structure (SMILES),IC50 (A2780 [1]),IC50 (NCI-H460),IC50 [2],Ratio IC50 (A2780 [3]),inhibition in vivo at 90 mg/kg (A2780 [4]),Activity (Mus musculus)
O=C1c2c(c3c4ccc(O)cc4n([C@@H]4O[C@H](CO)[C@@H](O)[C@H](O)[C@H]4O)c3c3[nH]c4cc(O)ccc4c23)C(=O)N1NCC1COCO1 (some centres not stated),1.7 nM,> 1000 nM,0.8 nM,3,–,–
O=C1c2c(c3c4ccc(O)cc4n([C@@H]4O[C@H](CO)[C@@H](O)[C@H](O)[C@H]4O)c3c3[nH]c4cc(O)ccc4c23)C(=O)N1N1CCOCC1,54 nM,> 1000 nM,90 nM,–,–,–
O=C1c2c(c3c4ccc(O)cc4n([C@@H]4O[C@H](CO)[C@@H](O)[C@H](O)[C@H]4O)c3c3[nH]c4cc(O)ccc4c23)C(=O)N1NC1C(O)CCCC1O (some centres not stated),90 nM,> 250 nM,101 nM,–,–,–
CC[C@@]1(O)C(=O)OCc2c1cc1n(c2=O)Cc2cc3ccccc3nc2-1 [CAMPTOTHECIN],7 nM,5 nM,10 nM,–,–,–
O=C1c2c(c3c4ccc(O)cc4n([C@@H]4O[C@H](CO)[C@@H](O)[C@H](O)[C@H]4O)c3c3[nH]c4cc(O)ccc4c23)C(=O)N1NC(CO)CO [EDOTECARIN],6.5 nM,193 nM,0.8 nM,–,99.8%,Non-toxic
O=C1c2c(c3c4ccc(O)cc4n([C@@H]4O[C@H](CO)[C@@H](O)[C@H](O)[C@H]4O)c3c3[nH]c4cc(O)ccc4c23)C(=O)N1NC1COCOC1,0.7 nM,> 250 nM,0.7 nM,10,99.7%,Non-toxic
COCC(COC)NN1C(=O)c2c(c3c4ccc(O)cc4n([C@@H]4O[C@H](CO)[C@@H](O)[C@H](O)[C@H]4O)c3c3[nH]c4cc(O)ccc4c23)C1=O,12.7 nM,> 125 nM,3.8 nM,–,–,–
